Measured values gathered from unrelated publications.
Read-out: cell growth or viability

CC(C)(C)c1cnc(CSc2cnc(NC(=O)C3CCN(C(=O)COCCOCCSc4cccc5c4C(=O)N(C4CCC(=O)NC4=O)C5=O)CC3)s2)o1 (stereo not shown) gave a viability of 100% (HH; CCK-8; 0.1 µM).
C=CC(=O)NC1CCN(c2ncc3ncnc(Nc4ccc(Oc5ccc6c(c5)ncn6C)c(C)c4)c3n2)CC1 gave an EC50 of 0.0333 µM (PANC-03-27).
The viability of CC(=NNC(N)=S)c1ccc(Nc2nnc(-c3ccc(Cl)cc3)c3ccccc23)cc1 is reported as 95.6% (HepG2; MTT; 78 nM; 24 h).
CNc1ncc2c(/C=C/C(=O)N3CCC(N(C)C)CC3)nn(CC3CCCC3)c2n1 has an EC50 of 15 µM (OE33; resazurin; 5 days).
For CC(C)(C)c1cnc(CSc2cnc(NC(=O)C3CCN(CCCCCSc4cccc5c4CN(C4CCC(=O)NC4=O)C5=O)CC3)s2)o1 (stereo not shown), the viability was 0% (HH; CCK-8; 0.2 µM).
S=C(Nc1ccccc1)Nc1ccc(Oc2nnc(-c3ccc(Cl)cc3)c3ccccc23)cc1 has a viability of 2.77% (HepG2; MTT; 10 µM; 24 h).
CNc1ncc2c(/C=C/C(=O)O)nn(CC3CCCC3)c2n1 gave an EC50 of over 30 µM (OE33; resazurin; 5 days).
CC(C)(C)c1cnc(CSc2cnc(NC(=O)C3CCN(CCCCSc4cccc5c4C(=O)N(C4CCC(=O)NC4=O)C5=O)CC3)s2)o1 (stereo not shown) has a viability of 96.8% (HH; CCK-8; 50 nM).
With Nc1ncnc2c1c(/C=C/C(=O)N1CCCCC1)nn2CC1CCCC1 the EC50 was over 30 µM (OE33; resazurin; 5 days).
O=C(Nc1ccc(Oc2nnc(-c3ccc(Cl)cc3)c3ccccc23)cc1)c1ccccc1 has a cell death of 67.5% (HepG2; MTT; 0.312 µM).
With CNc1ncc2c(/C=C/C(=O)N3CCC(OC)CC3)nn(CCC(C)C)c2n1 the EC50 was 19.7 µM (OE33; resazurin; 5 days).
With O=C(Nc1ccccc1)Nc1ccc(Oc2nnc(-c3ccc(Cl)cc3)c3ccccc23)cc1 the viability was 5.31% (HepG2; MTT; 0.625 µM; 24 h).
The viability of CC(C)(C)c1cnc(CSc2cnc(NC(=O)C3CCN(CCCCCCCCSc4cccc5c4CN(C4CCC(=O)NC4=O)C5=O)CC3)s2)o1 (stereo not shown) is reported as 90.8% (HH; CCK-8; 50 nM).
